Source: ChEMBL document CHEMBL3244424, “Potential anticancer agents. 17. Analogues of methotrexate with a tripeptide side chain” (J Med Chem, 1978)

How the values were obtained:
[1] = Toxicity in Wistar rat administered as single dose; type: organism-based; details: in vivo
L1210 [2] = experiment: Antitumor activity against mouse L1210 cells allografted in BDF1 mouse assessed as increase in life span at 50 mg/kg administered 6 times starting 24 hrs post challenge relative to control; type: functional; details: L1210, 24 h
Procedure, shortened: (§1)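 L1210 leukemia cells, 10^6, inoculated ip; dosing started 24 h after inoculation, given daily as an aqueous solution at pH 8.0-8.4. Survival of treated versus control mice was read out as %ILS = (T/C − 1) × 100.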

L1210 [3] = experiment: Antitumor activity against mouse L1210 cells allografted in BDF1 mouse assessed as increase in life span at 40 mg/kg administered 10 times starting 24 hrs post challenge relative to control; type: functional; details: L1210, 24 h; procedure, shortened: as §1
W256 [4] = experiment: Antitumor activity against […] cells allografted in rat assessed as tumor growth inhibition at 60 mg/kg administered 14 times starting 7 days post challenge relative to control; details: W256, 7 days, read-out: TGI
L1210 [5] = experiment: Antitumor activity against mouse L1210 cells allografted in BDF1 mouse assessed as increase in life span at 33 mg/kg administered 6 times starting 24 hrs post challenge relative to control; type: functional; details: L1210, 24 h; procedure, shortened: as §1
W256 [6] = experiment: Antitumor activity against […] cells allografted in rat assessed as tumor growth inhibition at 18 mg/kg administered 13 times starting 7 days post challenge relative to control; details: W256, 7 days, read-out: TGI
L1210 [7] = experiment: Antitumor activity against mouse L1210 cells allografted in BDF1 mouse assessed as increase in life span at 100 mg/kg administered 8 times starting 24 hrs post challenge relative to control; type: functional; details: L1210, 24 h; procedure, shortened: as §1
W256 [8] = experiment: Antitumor activity against […] cells allografted in rat assessed as tumor growth inhibition at 100 mg/kg administered 13 times starting 7 days post challenge relative to control; details: W256, 7 days, read-out: TGI
L1210 [9] = experiment: Antitumor activity against mouse L1210 cells allografted in BDF1 mouse assessed as increase in life span at 100 mg/kg administered 6 times starting 24 hrs post challenge relative to control; type: functional; details: L1210, 24 h; procedure, shortened: as §1
L1210 [10] = experiment: Antitumor activity against mouse L1210 cells allografted in BDF1 mouse assessed as increase in life span at 50 mg/kg administered 8 times starting 24 hrs post challenge relative to control; type: functional; details: L1210, 24 h; procedure, shortened: as §1
L1210 [11] = experiment: Antitumor activity against mouse L1210 cells allografted in BDF1 mouse assessed as increase in life span at 100 mg/kg administered 7 times starting 24 hrs post challenge relative to control; type: functional; details: L1210, 24 h; procedure, shortened: as §1

Work on `CC(NC(=O)c1ccc(N(C)Cc2cnc3nc(N)nc(N)c3n2)cc1)C(=O)NC(CCC(=O)O)C(=O)O` (stereo not given) yielded an LD50 [1] of 500 mg/kg and an ILS at 50 mg/kg (L1210 [2]) of 19%.

`Nc1nc(N)c2nc(CNc3ccc(C(=O)NCC(=O)NC(CC(=O)O)C(=O)O)cc3)cnc2n1.O` (stereo not given) showed an LD50 [1] of 200 mg/kg, an ILS at 40 mg/kg (L1210 [3]) of 69% and an inhibition in vivo at 60 mg/kg (W256 [4]) of 55%.

Work on `Nc1nc(N)c2nc(CNc3ccc(C(=O)NCC(=O)NC(CCC(=O)O)C(=O)O)cc3)cnc2n1.O` (stereo not given) yielded an LD50 [1] of 400 mg/kg, an ILS at 33 mg/kg (L1210 [5]) of 14% and an inhibition in vivo at 18 mg/kg (W256 [6]) of 30%.

Work on `CN(Cc1cnc2nc(N)nc(N)c2n1)c1ccc(C(=O)NCC(=O)NC(CC(=O)O)C(=O)O)cc1.O` (stereo not given) yielded an LD50 [1] of 500 mg/kg, an ILS at 100 mg/kg (L1210 [7]) of 40% and an inhibition in vivo at 100 mg/kg (W256 [8]) of 41%.

Molecule `CN(Cc1cnc2nc(N)nc(N)c2n1)c1ccc(C(=O)NCC(=O)NC(CCC(=O)O)C(=O)O)cc1.O` (stereo not given) has an LD50 [1] of 830 mg/kg and an ILS at 100 mg/kg (L1210 [7]) of 0%.

Molecule `CN(CC(=O)NC(CCC(=O)O)C(=O)O)C(=O)c1ccc(N(C)Cc2cnc3nc(N)nc(N)c3n2)cc1.O` (stereo not given) has an LD50 [1] of 1000 mg/kg and an ILS at 100 mg/kg (L1210 [9]) of 0%.

`CC(C)C[C@H](NC(=O)c1ccc(N(C)Cc2cnc3nc(N)nc(N)c3n2)cc1)C(=O)NC(CCC(=O)O)C(=O)O` (stereo not given in full) showed an LD50 [1] of 500 mg/kg and an ILS at 50 mg/kg (L1210 [10]) of 0%.

With `CN(Cc1cnc2nc(N)nc(N)c2n1)c1ccc(C(=O)N[C@@H](Cc2ccccc2)C(=O)NC(CC(=O)O)C(=O)O)cc1.O` (stereo not given in full) the LD50 [1] was 1000 mg/kg and the ILS at 100 mg/kg (L1210 [11]) was 0%.

`CN(Cc1cnc2nc(N)nc(N)c2n1)c1ccc(C(=O)N[C@@H](Cc2ccccc2)C(=O)NC(CCC(=O)O)C(=O)O)cc1.O` (stereo not given in full) showed an LD50 [1] of 500 mg/kg.
